Test [1] concerns the target Carbonic anhydrase 1 (Homo sapiens) (UniProt P00915). As to the kind of experiment: Activation of human cytosolic carbonic anhydrase 1 preincubated for 15 mins by stopped-flow CO2 hydration assay. An outline of the steps: (§1)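 Initial velocity taken from at least six traces of the first 5–10% of reaction per activator, with uncatalyzed rates measured identically and subtracted. Activator stocks 10 mM in distilled-deionized water, diluted with water down to 0.1 nM. Enzyme and activator preincubated 15 min at room temperature before assay.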

The target of test [2] is Carbonic anhydrase 2 (Homo sapiens) (UniProt P00918). Kind of test: Activation of human cytosolic carbonic anhydrase 2 preincubated for 15 mins by stopped-flow CO2 hydration assay. The procedure, abridged:
as §1

Carbonic anhydrase 1 (Homo sapiens), sequence (P00915 2-261 limits assumed): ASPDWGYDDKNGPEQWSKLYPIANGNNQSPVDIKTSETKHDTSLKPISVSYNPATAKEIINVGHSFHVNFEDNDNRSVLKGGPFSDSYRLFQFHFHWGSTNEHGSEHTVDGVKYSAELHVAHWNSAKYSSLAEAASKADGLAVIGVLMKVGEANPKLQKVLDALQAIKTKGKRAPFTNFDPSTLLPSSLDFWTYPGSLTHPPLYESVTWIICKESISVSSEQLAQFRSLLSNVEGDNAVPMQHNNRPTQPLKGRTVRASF

`NCCc1nc(I)[nH]c1I`: the KA in test [1] was 0.0009 µM; in test [2], 0.065 µM.

As for `NCCc1nc(Br)[nH]c1Br`, the KA in test [1] was 0.015 µM; in test [2], 0.096 µM.

As for `CC(C)(C)OC(=O)NCCc1nc(Cl)[nH]c1Cl`, the results for the KA in test [1] and in test [2] were 5.4 µM and 50.2 µM, respectively.

Take `NCCc1nc[nH]c1I`: the results for the KA in test [1] and in test [2] were 0.0007 µM and 0.001 µM, respectively.

For `NCCc1nc(Cl)[nH]c1Cl`, the KA came out at 0.021 µM in test [1] and 0.115 µM in test [2].

As for `NCCc1nc[nH]c1Br`, the KA in test [1] was 0.012 µM; in test [2] it was 0.008 µM.

In the case of `CC(C)(C)OC(=O)NCCc1nc(I)[nH]c1I`, the KA in test [1] was determined as 29.3 µM; in test [2] it was 13.6 µM.

`CC(C)(C)OC(=O)NCCc1nc[nH]c1I`: the KA in test [1] stood at 12.1 µM; in test [2], 36.7 µM.

In the case of `CC(C)(C)OC(=O)NCCc1nc[nH]c1Br`, the KA stood at 13.3 µM in test [1] and 28.5 µM in test [2].

For the compound `CC(C)(C)OC(=O)NCCc1nc(Br)[nH]c1Br`, the values for the KA in test [1] and in test [2] were 7.1 µM and 44.5 µM, respectively.

`CC(C)(C)OC(=O)NCCc1nc[nH]c1Cl`: the KA came out at 16.5 µM in test [1] and 24.8 µM in test [2].

On to `NCCc1nc[nH]c1Cl`, for which the KA in test [1] came to 0.018 µM; in test [2] it was 0.032 µM.

The values are drawn from ChEMBL document CHEMBL1806369, “Carbonic anhydrase I and II activation with mono- and dihalogenated histamine derivatives” (Bioorg Med Chem Lett, 2011).
